According to ChEMBL document CHEMBL4043093, “2-Oxo-3, 4-dihydropyrimido[4, 5-d]pyrimidinyl derivatives as new irreversible pan fibroblast growth factor receptor (FGFR) inhibitors” (Eur J Med Chem, 2017):
pIC50: −log10 of the molar value.

Assays:
[1] = target: Receptor tyrosine-protein kinase erbB-3 (Homo sapiens) (UniProt P21860); assay: Inhibition of wild-type human partial length ERBB3 (G684 to A987 residues) expressed in HEK293 cells assessed as residual activity at 1000 nM after 30 mins by Kinomescan method relative to control; assay type: cell-based
[2] = target: Casein kinase I isoform epsilon (Homo sapiens) (UniProt P49674); assay: Inhibition of wild-type human full length CSNK1E (M1 to K416 residues) expressed in Escherichia coli BL21 assessed as residual activity at 1000 nM after 30 mins by Kinomescan method relative to control
Chain of Casein kinase I isoform epsilon (Homo sapiens) (P49674 whole entry, looked up, the tested form may be a part, canonical isoform): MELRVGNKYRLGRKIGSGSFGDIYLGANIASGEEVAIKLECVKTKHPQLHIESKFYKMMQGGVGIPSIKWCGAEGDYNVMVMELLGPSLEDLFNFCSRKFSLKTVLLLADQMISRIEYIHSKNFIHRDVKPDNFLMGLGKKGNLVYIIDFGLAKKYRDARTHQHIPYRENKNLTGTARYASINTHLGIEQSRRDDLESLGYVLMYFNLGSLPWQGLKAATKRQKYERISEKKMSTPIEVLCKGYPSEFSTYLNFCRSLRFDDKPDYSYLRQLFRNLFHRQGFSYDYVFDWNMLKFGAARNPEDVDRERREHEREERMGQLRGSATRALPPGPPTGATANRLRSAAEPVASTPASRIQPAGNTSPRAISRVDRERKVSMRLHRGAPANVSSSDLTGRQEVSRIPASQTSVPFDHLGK
Procedure, shortened: (§1)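 Single-point screen at a fixed 1 µM, run within a 456-kinase DiscoveRx KINOMEscan panel. Each kinase's read-out is Percent Control, i.e. signal relative to a control without compound. Hits were scored by a Percent Control < 35 cut-off, and an S(35) selectivity score was calculated across the non-mutant kinases.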

[3] = target: Myosin light chain kinase 2, skeletal/cardiac muscle (Homo sapiens) (UniProt Q9H1R3); assay: Inhibition of wild-type human partial length MYLK2 (D258 to K570 residues) expressed in Escherichia coli BL21 assessed as residual activity at 1000 nM after 30 mins by Kinomescan method relative to control
[4] = target: Serine/threonine-protein kinase TAO2 (Homo sapiens) (UniProt Q9UL54); assay: Inhibition of wild-type human partial length TAOK2 (M1 to A320 residues) expressed in HEK293 cells assessed as residual activity at 1000 nM after 30 mins by Kinomescan method relative to control; assay type: cell-based
[5] = target: Cyclin-dependent kinase 16 (Homo sapiens) (UniProt Q00536); assay: Inhibition of wild-type human partial length PCTK1 (G160 to A474 residues) expressed in HEK293 cells assessed as residual activity at 1000 nM after 30 mins by Kinomescan method relative to control; assay type: cell-based
Chain of Cyclin-dependent kinase 16 (Homo sapiens) (Q00536 whole entry, the tested form may be a part): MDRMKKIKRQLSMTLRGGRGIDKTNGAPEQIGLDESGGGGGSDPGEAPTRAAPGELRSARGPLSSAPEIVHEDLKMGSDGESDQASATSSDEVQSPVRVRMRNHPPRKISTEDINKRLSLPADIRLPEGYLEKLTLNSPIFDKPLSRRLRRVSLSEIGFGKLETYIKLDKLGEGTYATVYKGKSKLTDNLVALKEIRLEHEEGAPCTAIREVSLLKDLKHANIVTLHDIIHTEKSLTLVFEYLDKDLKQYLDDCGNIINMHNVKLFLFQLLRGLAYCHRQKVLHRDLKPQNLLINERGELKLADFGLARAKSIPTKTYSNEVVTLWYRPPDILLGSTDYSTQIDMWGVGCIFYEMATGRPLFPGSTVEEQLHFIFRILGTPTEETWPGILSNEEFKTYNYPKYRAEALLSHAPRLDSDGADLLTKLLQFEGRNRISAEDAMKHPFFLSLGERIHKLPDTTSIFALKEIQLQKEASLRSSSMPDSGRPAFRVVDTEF

[6] = target: Calcium/calmodulin-dependent protein kinase type IV (Homo sapiens) (UniProt Q16566); assay: Inhibition of wild-type human partial length CAMK4 (A22 to A322 residues) expressed in Escherichia coli BL21 assessed as residual activity at 1000 nM after 30 mins by Kinomescan method relative to control
[7] = Antiproliferative activity against human FGFR2-amplified SUM52 cells after 5 days by SRB assay; conditions: SUM52, 120 h
[8] = target: Dual specificity mitogen-activated protein kinase kinase 3 (Homo sapiens) (UniProt P46734); assay: Inhibition of wild-type human full length MEK3 (M1 to S318 residues) expressed in HEK293 cells assessed as residual activity at 1000 nM after 30 mins by Kinomescan method relative to control; assay type: cell-based
Chain of Dual specificity mitogen-activated protein kinase kinase 3 (Homo sapiens) (P46734 whole entry, the tested form may be a part): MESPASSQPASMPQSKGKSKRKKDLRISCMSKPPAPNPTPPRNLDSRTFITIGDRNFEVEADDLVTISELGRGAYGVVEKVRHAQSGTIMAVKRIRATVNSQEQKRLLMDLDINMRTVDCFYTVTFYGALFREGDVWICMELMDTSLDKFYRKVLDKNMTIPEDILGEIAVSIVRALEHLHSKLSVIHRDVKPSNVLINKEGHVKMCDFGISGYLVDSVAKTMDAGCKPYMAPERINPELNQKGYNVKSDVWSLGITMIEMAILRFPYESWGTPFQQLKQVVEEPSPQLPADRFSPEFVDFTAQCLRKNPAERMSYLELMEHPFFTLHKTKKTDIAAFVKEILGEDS
Procedure, shortened: (§2)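 Single-concentration screen at 1 µM across a 456-kinase KINOMEscan panel. The read-out is Percent Control for each kinase.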

[9] = tested on: Plasmodium falciparum; assay: Inhibition of wild-type Plasmodium falciparum full length PK5 (M1 to N288 residues) expressed in HEK293 cells assessed as residual activity at 1000 nM after 30 mins by Kinomescan method relative to control; assay type: cell-based; procedure, shortened: as §1
[10] = target: Tyrosine-protein kinase Fyn (Homo sapiens) (UniProt P06241); assay: Inhibition of wild-type human partial length FYN (T243 to L534 residues) expressed in Escherichia coli BL21 assessed as residual activity at 1000 nM after 30 mins by Kinomescan method relative to control
[11] = target: Myosin light chain kinase family member 4 (Homo sapiens) (UniProt Q86YV6); assay: Inhibition of wild-type human partial length MYLK4 (V79 to S380 residues) expressed in Escherichia coli BL21 assessed as residual activity at 1000 nM after 30 mins by Kinomescan method relative to control
[12] = target: Serine/threonine-protein kinase 17A (Homo sapiens) (UniProt Q9UEE5); assay: Inhibition of wild-type human partial length DRAK1 (R32 to E363 residues) expressed in Escherichia coli BL21 assessed as residual activity at 1000 nM after 30 mins by Kinomescan method relative to control
Chain of Serine/threonine-protein kinase 17A (Homo sapiens) (Q9UEE5 whole entry, the tested form may be a part): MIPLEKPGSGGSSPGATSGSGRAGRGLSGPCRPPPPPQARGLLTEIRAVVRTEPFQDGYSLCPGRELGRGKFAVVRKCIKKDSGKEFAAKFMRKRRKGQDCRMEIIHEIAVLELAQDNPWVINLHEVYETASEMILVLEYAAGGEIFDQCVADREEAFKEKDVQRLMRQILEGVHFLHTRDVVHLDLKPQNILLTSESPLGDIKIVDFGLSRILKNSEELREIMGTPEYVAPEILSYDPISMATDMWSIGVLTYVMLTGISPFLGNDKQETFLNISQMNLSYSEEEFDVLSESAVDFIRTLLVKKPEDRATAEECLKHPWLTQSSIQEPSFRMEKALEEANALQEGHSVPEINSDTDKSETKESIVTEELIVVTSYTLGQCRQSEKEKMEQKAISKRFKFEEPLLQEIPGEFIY

[13] = target: Tyrosine-protein kinase ABL1 (Homo sapiens) (UniProt P00519); assay: Inhibition of wild-type human phosphorylated ABL1 (S229 to K512 residues) expressed in HEK293 cells assessed as residual activity at 1000 nM after 30 mins by Kinomescan method relative to control; assay type: cell-based
Chain of Tyrosine-protein kinase ABL1 (Homo sapiens) (P00519 whole entry, the tested form may be a part): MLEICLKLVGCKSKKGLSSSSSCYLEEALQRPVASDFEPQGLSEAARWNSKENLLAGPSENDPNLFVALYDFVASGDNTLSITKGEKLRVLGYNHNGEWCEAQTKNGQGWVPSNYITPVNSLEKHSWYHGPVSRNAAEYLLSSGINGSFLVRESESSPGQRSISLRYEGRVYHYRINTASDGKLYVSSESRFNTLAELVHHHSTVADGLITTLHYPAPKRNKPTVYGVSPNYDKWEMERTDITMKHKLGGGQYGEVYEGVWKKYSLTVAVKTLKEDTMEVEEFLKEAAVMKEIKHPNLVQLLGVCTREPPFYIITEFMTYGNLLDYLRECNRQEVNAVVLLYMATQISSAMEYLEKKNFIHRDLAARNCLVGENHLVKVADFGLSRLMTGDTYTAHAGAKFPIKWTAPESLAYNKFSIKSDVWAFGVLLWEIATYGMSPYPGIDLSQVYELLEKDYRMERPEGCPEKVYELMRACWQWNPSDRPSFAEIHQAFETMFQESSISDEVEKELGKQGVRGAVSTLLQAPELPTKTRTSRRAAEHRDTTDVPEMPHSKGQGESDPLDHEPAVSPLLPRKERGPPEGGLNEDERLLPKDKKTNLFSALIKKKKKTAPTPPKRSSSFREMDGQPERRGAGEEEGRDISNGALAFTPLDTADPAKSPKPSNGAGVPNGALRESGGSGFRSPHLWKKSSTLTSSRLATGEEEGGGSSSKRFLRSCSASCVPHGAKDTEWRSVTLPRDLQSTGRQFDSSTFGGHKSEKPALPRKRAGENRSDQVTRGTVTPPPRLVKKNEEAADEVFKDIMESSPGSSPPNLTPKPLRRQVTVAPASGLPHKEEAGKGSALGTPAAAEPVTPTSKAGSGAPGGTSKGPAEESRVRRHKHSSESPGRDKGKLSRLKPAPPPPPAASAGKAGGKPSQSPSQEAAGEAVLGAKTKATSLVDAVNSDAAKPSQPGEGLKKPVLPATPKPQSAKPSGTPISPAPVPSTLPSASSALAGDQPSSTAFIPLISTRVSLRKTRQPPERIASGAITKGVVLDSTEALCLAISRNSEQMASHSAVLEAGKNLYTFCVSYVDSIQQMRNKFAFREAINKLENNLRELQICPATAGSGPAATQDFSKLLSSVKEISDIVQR

[14] = tested on: Epidermal growth factor receptor (Homo sapiens), P00533 [L858R]; assay: Inhibition of human partial length EGFR L858R mutant (R669 to V1011 residues) expressed in Escherichia coli BL21 assessed as residual activity at 1000 nM after 30 mins by Kinomescan method relative to control
Procedure, shortened: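 KINOMEscan binding panel of 456 kinases, with the test compound at a single concentration of 1 µM. Read-out is Percent Control.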

[15] = target: Hormonally up-regulated neu tumor-associated kinase (Homo sapiens) (UniProt P57058); assay: Inhibition of wild-type human partial length HUNK (A31 to K354 residues) expressed in Escherichia coli BL21 assessed as residual activity at 1000 nM after 30 mins by Kinomescan method relative to control
Chain of Hormonally up-regulated neu tumor-associated kinase (Homo sapiens) (P57058 whole entry, the tested form may be a part): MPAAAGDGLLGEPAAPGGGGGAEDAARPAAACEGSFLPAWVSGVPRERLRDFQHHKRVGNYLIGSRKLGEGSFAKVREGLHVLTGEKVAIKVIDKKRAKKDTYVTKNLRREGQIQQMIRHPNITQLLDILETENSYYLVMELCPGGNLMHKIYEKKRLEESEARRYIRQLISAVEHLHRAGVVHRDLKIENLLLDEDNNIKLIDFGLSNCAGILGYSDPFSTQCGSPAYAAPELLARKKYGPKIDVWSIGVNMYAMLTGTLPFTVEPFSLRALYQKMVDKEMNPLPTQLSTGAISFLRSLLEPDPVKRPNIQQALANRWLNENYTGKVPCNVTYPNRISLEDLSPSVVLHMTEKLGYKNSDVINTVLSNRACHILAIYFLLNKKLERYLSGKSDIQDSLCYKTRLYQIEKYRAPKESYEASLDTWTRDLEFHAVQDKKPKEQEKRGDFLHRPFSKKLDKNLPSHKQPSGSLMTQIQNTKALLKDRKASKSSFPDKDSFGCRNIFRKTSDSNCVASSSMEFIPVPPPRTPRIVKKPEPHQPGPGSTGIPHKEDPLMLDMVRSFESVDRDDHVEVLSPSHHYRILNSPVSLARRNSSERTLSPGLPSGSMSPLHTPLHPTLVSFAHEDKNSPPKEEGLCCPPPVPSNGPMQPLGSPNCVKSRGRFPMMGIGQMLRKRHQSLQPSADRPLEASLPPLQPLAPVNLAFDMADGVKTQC

[16] = target: Mitogen-activated protein kinase kinase kinase 3 (Homo sapiens) (UniProt Q99759); assay: Inhibition of wild-type human partial length MAP3K3 (E320 to Y626 residues) expressed in HEK293 cells assessed as residual activity at 1000 nM after 30 mins by Kinomescan method relative to control; assay type: cell-based
Chain of Mitogen-activated protein kinase kinase kinase 3 (Homo sapiens) (Q99759 whole entry, the tested form may be a part): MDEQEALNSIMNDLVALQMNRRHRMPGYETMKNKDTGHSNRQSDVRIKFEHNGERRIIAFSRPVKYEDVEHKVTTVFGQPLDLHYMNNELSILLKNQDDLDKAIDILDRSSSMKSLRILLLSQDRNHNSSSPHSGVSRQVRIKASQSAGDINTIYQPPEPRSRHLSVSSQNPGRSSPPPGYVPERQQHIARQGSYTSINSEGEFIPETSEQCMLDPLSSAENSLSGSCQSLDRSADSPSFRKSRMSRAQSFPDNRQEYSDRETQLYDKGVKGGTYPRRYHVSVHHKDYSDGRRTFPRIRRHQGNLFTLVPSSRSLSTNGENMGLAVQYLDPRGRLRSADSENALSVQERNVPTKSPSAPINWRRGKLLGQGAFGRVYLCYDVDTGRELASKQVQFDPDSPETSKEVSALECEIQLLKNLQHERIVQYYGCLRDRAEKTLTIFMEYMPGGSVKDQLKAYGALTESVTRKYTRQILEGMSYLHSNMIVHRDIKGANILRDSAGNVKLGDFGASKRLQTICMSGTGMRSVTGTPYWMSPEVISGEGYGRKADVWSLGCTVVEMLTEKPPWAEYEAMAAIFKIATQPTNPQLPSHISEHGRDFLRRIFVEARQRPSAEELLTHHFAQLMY

[17] = target: RAC-gamma serine/threonine-protein kinase (Homo sapiens) (UniProt Q9Y243); assay: Inhibition of wild-type human partial length AKT3 expressed in Escherichia coli BL21 assessed as residual activity at 1000 nM after 30 mins by Kinomescan method relative to control
Chain of RAC-gamma serine/threonine-protein kinase (Homo sapiens) (Q9Y243 whole entry, the tested form may be a part): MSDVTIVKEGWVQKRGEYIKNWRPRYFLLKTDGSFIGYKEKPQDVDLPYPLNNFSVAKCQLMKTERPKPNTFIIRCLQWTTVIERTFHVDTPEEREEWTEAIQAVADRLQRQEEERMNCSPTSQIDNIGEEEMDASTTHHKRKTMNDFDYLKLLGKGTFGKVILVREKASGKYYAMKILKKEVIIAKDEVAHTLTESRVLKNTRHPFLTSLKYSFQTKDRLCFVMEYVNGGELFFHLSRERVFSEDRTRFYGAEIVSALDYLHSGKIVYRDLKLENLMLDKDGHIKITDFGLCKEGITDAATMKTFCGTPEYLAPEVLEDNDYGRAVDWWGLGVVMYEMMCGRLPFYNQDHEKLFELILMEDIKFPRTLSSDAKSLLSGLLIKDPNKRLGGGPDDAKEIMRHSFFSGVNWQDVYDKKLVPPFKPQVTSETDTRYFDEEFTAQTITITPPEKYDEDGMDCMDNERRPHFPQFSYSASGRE

[18] = target: Testis-specific serine/threonine-protein kinase 3 (Homo sapiens) (UniProt Q96PN8); assay: Inhibition of wild-type human full length TSSK3 (M1 to T268 residues) expressed in HEK293 cells assessed as residual activity at 1000 nM after 30 mins by Kinomescan method relative to control; assay type: cell-based
Chain of Testis-specific serine/threonine-protein kinase 3 (Homo sapiens) (Q96PN8 whole entry, the tested form may be a part): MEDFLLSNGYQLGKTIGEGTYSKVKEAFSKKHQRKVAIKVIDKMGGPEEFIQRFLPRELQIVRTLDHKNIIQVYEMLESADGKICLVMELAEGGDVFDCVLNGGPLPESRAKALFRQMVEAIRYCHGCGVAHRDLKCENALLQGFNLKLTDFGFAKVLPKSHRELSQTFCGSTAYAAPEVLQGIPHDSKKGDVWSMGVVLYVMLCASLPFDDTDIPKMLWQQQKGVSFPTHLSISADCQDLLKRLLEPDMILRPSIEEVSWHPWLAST

[19] = target: Serine/threonine-protein kinase MRCK gamma (Homo sapiens) (UniProt Q6DT37); assay: Inhibition of wild-type human partial length DMPK2 (S46 to S408 residues) expressed in Escherichia coli BL21 assessed as residual activity at 1000 nM after 30 mins by Kinomescan method relative to control
[20] = target: Serine/threonine-protein kinase Nek9 (Homo sapiens) (UniProt Q8TD19); assay: Inhibition of wild-type human partial length NEK9 (P32 to R328 residues) expressed in Escherichia coli BL21 assessed as residual activity at 1000 nM after 30 mins by Kinomescan method relative to control
[21] = target: Serine/threonine-protein kinase NLK (Homo sapiens) (UniProt Q9UBE8); assay: Inhibition of wild-type human full length NLK (M13 to E527 residues) expressed in Escherichia coli BL21 assessed as residual activity at 1000 nM after 30 mins by Kinomescan method relative to control; procedure, shortened: as §2
[22] = target: NUAK family SNF1-like kinase 2 (Homo sapiens) (UniProt Q9H093); assay: Inhibition of wild-type human partial length SNARK (P22 to A333 residues) expressed in HEK293 cells assessed as residual activity at 1000 nM after 30 mins by Kinomescan method relative to control; assay type: cell-based

For COc1cc(OC)c(Cl)c(N2Cc3cnc(Nc4ccc(F)cc4)nc3N(C3CCN(C(=O)/C=C/CN(C)C)CC3)C2=O)c1Cl, the Activity [1] was 100%, the Activity [2] was 100% and the Activity [3] was 82%. The Activity [4] was 6.2%, the Activity [5] was 100% and the Activity [6] was 96%. For the same compound, the pIC50 [7] was 9.11, the Activity [8] was 90% and the Activity [9] was 100%. The Activity [10] was 19%, the Activity [11] was 85% and the Activity [12] was 96%. The Activity [13] was 37%, the Activity [14] was 90% and the Activity [15] was 100%. The Activity [16] was 1.9%, the Activity [17] was 96% and the Activity [18] was 100%. For the same compound, the Activity [19] was 100%, the Activity [20] was 100% and the Activity [21] was 98%. The Activity [22] was 89%.
